Most compounds without a hit are left out; they make up all but 1.4% or so of the library.
NR2E3 ag-1: inhibitors of NR2E3-RetCOR corepressor binding, primary screen, NR2E3 agonist project, biochemical, TR-FRET, GST-NR2E3, biotin-RetCOR; Photoreceptor-specific nuclear receptor (Homo sapiens), Q9Y5X4; 1536-well; inhibition of corepressor binding, % at 4.78 µM; hit rate 0.12% among 320,000; AID 2300, 2010;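 active = percent inhibition above the cutoff of mean plus 3 SD of all tested compounds, set per screening campaign, cut at about 20% in these data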;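 also: 0% = DMSO wells and 100% = biotin wells as full block of FRET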
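Material: NR2E3–RetCOR corepressor complex | Quantity: 1.35 nM GST-tagged NR2E3 final | Schedule: 5 h at 4 °C | Replication: Singlicate compound wells | Reagent: RetCOR corepressor, biotinylated, 7 nM | Controls: Biotin wells as high control, 0.6% DMSO wells as low control | Signal: TR-FRET, Eu(K)-anti-GST donor, streptavidin-D2 acceptor, ex 340, em 617/671 nm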
NR1D1 modulator: modulators of Rev-erb alpha DNA binding, primary screen, biochemical, FITC-DNA, fluorescence polarization, uHTS; AID 1259318, 2017; hit rate 0.79% among 370,000; Rev-erbα–FITC-DNA binding, 90 min; activity, % at 10 µM;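 active = activity above about 14%, limit read from the data; passing the limit was not always enough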;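 also: 0% = DMSO wells with 35 nM protein and 100% = DMSO wells with 750 nM protein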
Target sequence (P20393 whole entry, looked up): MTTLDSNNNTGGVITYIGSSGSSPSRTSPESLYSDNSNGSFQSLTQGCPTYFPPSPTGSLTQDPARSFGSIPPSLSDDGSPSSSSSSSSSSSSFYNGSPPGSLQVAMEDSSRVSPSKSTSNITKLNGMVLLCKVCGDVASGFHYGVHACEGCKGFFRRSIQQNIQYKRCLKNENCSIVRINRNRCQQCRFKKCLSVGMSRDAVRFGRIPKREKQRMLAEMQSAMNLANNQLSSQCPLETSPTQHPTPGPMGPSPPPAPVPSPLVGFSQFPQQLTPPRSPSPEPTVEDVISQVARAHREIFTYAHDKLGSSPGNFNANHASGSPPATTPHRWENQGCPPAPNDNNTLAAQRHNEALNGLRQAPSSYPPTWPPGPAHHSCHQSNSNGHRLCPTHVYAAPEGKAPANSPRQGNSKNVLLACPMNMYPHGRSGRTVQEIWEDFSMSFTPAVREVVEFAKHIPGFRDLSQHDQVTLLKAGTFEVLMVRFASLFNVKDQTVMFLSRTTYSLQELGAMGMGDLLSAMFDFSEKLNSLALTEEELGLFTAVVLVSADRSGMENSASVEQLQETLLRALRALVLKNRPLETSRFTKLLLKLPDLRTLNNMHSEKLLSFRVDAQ
NR2E3 ag-2: NR2E3 agonists in two-hybrid cells, primary screen, cell-based, luminescence, CHO-S, Gal4-NCOR/VP16-NR2E3; hit rate 0.35% among 360,000; Photoreceptor-specific nuclear receptor (Homo sapiens), Q9Y5X4; inhibition of corepressor binding, % at 3.98 µM; luciferase;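 active = inhibition above the mean of all tested compounds plus 3 SD, cut at about 70% in these data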;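 also: 0% = DMSO with NR2E3 transfected cells and 100% = cells lacking NR2E3 construct; higher means lower luciferase signal from less NR2E3 corepressor binding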
PG9 Ab binder: binders of HIV-1 gp120 antibody PG9, primary screen, biochemical, TR-FRET; HIV-1 gp120 / PG9 antibody interaction; TR-FRET gp120-PG9 antibody binding; inhibition, % at 6.7 µM; hit rate 0.43% among 360,000; in the data active = inhibition above about 8.5%
NR2E3 ag confirm: NR2E3 agonist confirmation in cells, cell-based, luminescence, CHO-S two-hybrid. shares compounds with NR2E3 ag-2. CHO-S mammalian two-hybrid NR2E3-NCOR, luciferase luminescence. hit rate 51% among 2,300. inhibition, % at 3.98 µM. AID 624378, 2012;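 active = average inhibition above a cutoff equal to the mean inhibition of all tested compounds plus one SD, cut at about 70% in these data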;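 also: 0% = DMSO in NR2E3 cells and 100% = DMSO in cells lacking NR2E3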
VP16 counter: GAL4-VP16 reporter modulators, confirmation, counter-screen for NR2E3 agonist project, cell-based, luminescence, CHO-S, high throughput; shares compounds with NR2E3 ag-2; CHO-S GAL4-VP16 luciferase reporter; inhibition, % at 3.98 µM; hit rate 29% among 2,300;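 active = mean inhibition above a cutoff equal to the average over all tested compounds plus one standard deviation, cut at about 70% in these data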;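 also: luciferase from a UAS reporter driven by GAL4-VP16 transactivation; 0% = DMSO with VP16-transfected cells and 100% = DMSO with cells lacking VP16; higher means less reporter light so more repression of VP16 activity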
* marks the source's active call; other numbers are inactive results; · = no result shown.

SMILES | NR2E3 ag-1 | NR1D1 modulator | NR2E3 ag-2 | PG9 Ab binder | NR2E3 ag confirm | VP16 counter
COc1ccc(-c2cc(C(=O)OCC(=O)NC3CC3)c3ccccc3n2)cc1OC | · | 1 | -15 | 0 | · | ·
COc1ccc(Sc2nc(-c3ccccn3)ncc2OC)cc1 | 0 | -6 | 92* | -1 | 42 | 9
COc1ccccc1NC(=O)c1sc2ncn(CC(=O)N3CCC(C)CC3)c(=O)c2c1C | -3 | 16 | -11 | 1 | · | ·
Cc1cc(OCc2cc(C(=O)N3CCC(Oc4cccnc4)CC3)no2)cc(C)c1Cl | 4 | 6 | 94* | 0 | 93* | 74*
Cc1cc(C(=O)COC(=O)C2=COCCO2)c(C)n1-c1cccc(F)c1 | -1 | -3 | -30 | -1 | · | ·
CC(O)(c1cccc(F)c1)c1nc(-c2cc3ccccc3o2)cs1 (centres undefined) | · | 1 | 34 | 1 | · | ·
CN(Cc1nccs1)C(=O)c1cc(COc2cccc3cnccc23)on1 | -2 | 5 | 94* | 0 | 81* | 76*
S=C(/N=c1/sccn1Cc1ccccc1)NC1CC1 | 2 | 3 | 4 | -2 | · | ·
CC12CN3CC(C)(CN(C1)C3c1cc(Br)ccc1O)C2=O (centres undefined) | 0 | 18 | -15 | 1 | · | ·
CCCCOc1ncnc2c1[nH]c1ccccc12 | -1 | 0 | 79* | -1 | 92* | 64
COC(=O)c1cn(NC(=O)c2cc([N+](=O)[O-])ccc2F)c(=O)c2ccccc12 | -1 | -5 | 91* | -2 | 82* | 66
Cc1ccc2nc(C)c(CN3CCN(c4ccc([N+](=O)[O-])cc4Cl)CC3)n2c1 | 1 | 10 | 104* | -1 | 95* | 84*
COC(=O)c1ccc2nc(NC(=O)C(C)C)sc2c1 | -2 | -5 | -91 | -1 | · | ·
CCOC(=O)Cn1cc(C=O)c2ccccc21 | 3 | -4 | 8 | -2 | · | ·
CCN(CC)c1ccc(/C=N/NC(=O)c2cnccn2)cc1 | · | 1 | -72 | -12 | · | ·
Cc1cc(C)c(C)c(S(=O)(=O)N2CCN(c3ncnc4ccccc34)CC2)c1C | 1 | 0 | 62 | 1 | 89* | 68
CSc1ccc(S(=O)(=O)NCCSc2ccccn2)cc1 | -3 | -2 | -11 | -1 | · | ·
O=C(c1cc2cc(F)ccc2[nH]1)N1CCc2ccccc2C1 | -3 | 7 | -66 | -2 | · | ·
CCCCCCCCCCn1c2c(c(=N)c3c1CCC3)CCC2 | 1 | -10 | 99* | -1 | 100* | 97*
CS(=O)(=O)N1CCCC(c2nc(-c3ccc(S(=O)(=O)NCc4ccccc4)cc3)no2)C1 (centres undefined) | -2 | 0 | 50 | · | 73* | 68
Cn1nccc1C(=O)NC1CCCc2c1cnn2-c1ccc(C(C)(C)C)cc1 (centres undefined) | 0 | -4 | 106* | 0 | 95* | 84*
CN(C)CCCNS(=O)(=O)c1ccc(NC2CCCCCC2)c([N+](=O)[O-])c1 | 1 | 4 | 49 | -1 | 55 | 64
Cc1ccc(S(=O)(=O)N2C[C@H]3N(C(=O)OC(C)C)N(C(=O)OC(C)C)C[C@H](OC(=O)NCC4CCCCC4)[C@@]3(O)C2)cc1 | · | · | 57 | · | 70* | 45
COc1cc(CN(C)c2ncnc3sccc23)ccc1OC(F)F | 3 | -3 | 84* | 1 | 74* | 61
CCN(c1ccccc1)S(=O)(=O)c1ccc(C(=O)NC2CCN(Cc3ccccc3)CC2)cc1 | · | · | 57 | · | 80* | 61
SMILES | NR2E3 ag-1 | NR1D1 modulator | NR2E3 ag-2 | PG9 Ab binder | NR2E3 ag confirm | VP16 counter
Cc1ccc(S(=O)(=O)N(CC(=O)Nc2ccccc2C(=O)O)c2ccccc2C)cc1 | 3 | -2 | 2 | -3 | · | ·
Cn1cccc1/C=N\NC(=O)Cc1ccc(Br)c2ccccc12 | 3 | 4 | 48 | 0 | 28 | 54
CC(=O)c1c(C(C)=O)c(C)n(-c2ccc(C(=O)O)cc2)c1C | -2 | -5 | -25 | -1 | · | ·
Cc1cc(-c2cc(C(=O)O)c3ccccc3n2)c(C)s1 | 2 | -4 | 3 | 0 | · | ·
CNC(=S)NN=C(C)c1ccc(OC)cc1O | · | 3 | 72* | -2 | -2 | 13
Cc1ccc(NC(=O)c2ccccc2NS(=O)(=O)c2ccc(F)cc2)cc1S(=O)(=O)N1CCCCC1 | 1 | 1 | 89* | -1 | 98* | 92*
COc1cccc(-c2cc(=O)c3cc(NC(=O)c4ccc(Cl)cc4)ccc3[nH]2)c1 | 0 | -16 | 6 | -1 | · | ·
CC(=O)Nc1nonc1-c1nc2ccccc2n1CCC#N | 3 | 4 | 0 | -3 | · | ·
Cc1cc(NC(=O)CCC(=O)N(c2cccc(F)c2)C(C(=O)NC2CCCC2)c2ccccc2)no1 (centres undefined) | 0 | 10 | 18 | -1 | · | ·
O=C(CSc1nnnn1C1CC2CCC1C2)Nc1ccnc2ccccc12 (centres undefined) | 1 | 2 | 98* | -3 | 94* | 93*
C=CCn1c(O)c(N=NC(=S)Nc2ccccc2F)c2ccccc21 | 4 | -6 | 86* | -2 | 23 | 33
CN(Cc1ccccc1)C(=O)Cn1c(=O)oc2cc(S(=O)(=O)NCc3ccccc3)ccc21 | 5 | -8 | 48 | 0 | 17 | 41
CN1CCN(c2ccc(NC(=O)c3ccc(-c4cccc([N+](=O)[O-])c4)o3)cc2)CC1 | -3 | -1 | -40 | -2 | · | ·
CCn1c2c(c(=N)c3c1CCC3)CCCC2 | 2 | -5 | -18 | 1 | · | ·
O=C(NCc1cccnc1)/C(=C\c1ccc(-c2cccc(Cl)c2)o1)S(=O)(=O)c1ccccc1 | 2 | 1 | 91* | 0 | 63 | -24
COc1ccc(/C=N\NC(=O)Cc2cccn2C)cc1OCc1ccccc1 | · | 9 | · | · | · | ·
O=C(Nc1ccc(OC(F)(F)F)cc1)N1CCN(c2ccnc3cc(Cl)ccc23)CC1 | -2 | 6 | 65 | 0 | 94* | 70
C=CCn1c(O)c(N=NC(=S)Nc2cccc(C)c2)c2ccccc21 | -4 | 3 | 80* | 0 | 28 | 42
COc1ccc(C)cc1NC(=O)COC(=O)c1ccc2c(c1)OCCO2 | 0 | -3 | -13 | 2 | · | ·
CCOc1ccc(C(=S)N2CCCC2)cc1OCC | 0 | -7 | -19 | 0 | · | ·

Assay outcomes: PubChem, several laboratories
